What follows are compounds tested on Mus musculus (assay: Hypolipidemic activity in high cholesterol diet fed ICR mouse assessed as reduction of LDL cholesterol level at 50 mg/kg/day, po after 12 hrs of last cholesterol challenge relative to control). Details: not given.
Parameters: scale not given: the % may be the effect or the level left

Structure (SMILES)	Activity [%]
CCCc1cc(OC)c(OC)cc1O	-60.81
CCCc1ccc(OCC(=O)O)c(OC)c1	-33.54
C=CCc1cc(OC)c(OC)cc1O	26.49

These compounds were tested on Mus musculus (assay: Hypolipidemic activity in high cholesterol diet fed ICR mouse assessed as reduction of triglyceride level at 50 mg/kg/day, po after 12 hrs of last cholesterol challenge relative to control). Details: not given.
Parameters: scale not given: the % may be the effect or the level left

Structure (SMILES)	Activity [%]
CCCc1cc(OC)c(OC)cc1O	-62.42
CCCc1ccc(OCC(=O)O)c(OC)c1	-38.38
C=CCc1cc(OC)c(OC)cc1O	-37.78

The compounds below were run on Mus musculus (assay: Hypolipidemic activity in high cholesterol diet fed ICR mouse assessed as reduction of HDL cholesterol level at 100 mg/kg/day, po after 12 hrs of last cholesterol challenge relative to control). Details: not given.
Parameters: scale not given: the % may be the effect or the level left

Structure (SMILES)	Activity [%]
CCCc1cc(OC)c(OC)cc1O	-23.07
CCCc1ccc(OCC(=O)O)c(OC)c1	-19.33
C=CCc1cc(OC)c(OC)cc1O	-35.96

The compounds below were run on Mus musculus (assay: Hypolipidemic activity in high cholesterol diet fed ICR mouse assessed as reduction of HDL cholesterol level at 50 mg/kg/day, po after 12 hrs of last cholesterol challenge relative to control). Details: not given.
Parameters: scale not given: the % may be the effect or the level left

Structure (SMILES)	Activity [%]
CCCc1cc(OC)c(OC)cc1O	-72.01
CCCc1ccc(OCC(=O)O)c(OC)c1	-15.66
C=CCc1cc(OC)c(OC)cc1O	-40.08

What follows are compounds tested on Mus musculus (assay: Hypolipidemic activity in high cholesterol diet fed ICR mouse assessed as reduction of total cholesterol level at 50 mg/kg, ip after 12 hrs of last cholesterol challenge relative to control). Details: route intraperitoneal.
Type: functional
Parameters: scale not given: the % may be the effect or the level left
Outline: (§1)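 Male ICR mice (24–27 g), six per group, were fed a high-cholesterol diet ad libitum for 6 days (1.0% cholesterol, 0.5% sodium cholate, 5% butter, 30% sucrose, 10% casein, 53.5% chow). Basal-diet mice served as controls. Dosing was 5 mL/kg and solutions were made fresh. Mice were fasted 12 h before sacrifice and bled periorbitally. Serum TC, HDL-C and TG were read on an analyzer, with LDL-C by Friedewald.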

Structure (SMILES)	Activity [%]
CCCc1cc(OC)c(OC)cc1O	-59.76
CCCc1ccc(OCC(=O)O)c(OC)c1	-32.83
C=CCc1cc(OC)c(OC)cc1O	-33.45

The compounds below were run on Mus musculus (assay: Hypolipidemic activity in ICR mouse assessed as decrease in Tyloxapol-induced triglyceride level at 50 mg/kg, ip administered 1 hr before Tyloxapol challenge and 22, 48 hrs after Tyloxapol challenge measured after 22 hrs relative to control). Details: route intraperitoneal.
Type: functional
Parameters: scale not given: the % may be the effect or the level left
Outline: (§2)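 Male ICR mice (24–27 g), groups of six. Hyperlipidemia induced by ip Tyloxapol (Triton WR 1339) 400 mg/kg in water. Drug given at 5 mL/kg 1 h before and 22 and 48 h after injection; vehicle controls. Blood drawn 22 h post-injection by periorbital bleeding. Serum total cholesterol, HDL-C and triglycerides measured on an automatic analyzer; LDL-C by the Friedewald equation. Values are % of the Tyloxapol group, mean ± SE.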

Structure (SMILES)	Activity [%]
CCCc1cc(OC)c(OC)cc1O	-60.69
CCCc1ccc(OCC(=O)O)c(OC)c1	-32.46
C=CCc1cc(OC)c(OC)cc1O	-23.2

The compounds below were run on Mus musculus (assay: Hypolipidemic activity in high cholesterol diet fed ICR mouse assessed as reduction of total cholesterol level at 100 mg/kg/day, ip after 12 hrs of last cholesterol challenge relative to control). Details: route intraperitoneal.
Type: functional
Parameters: scale not given: the % may be the effect or the level left
Outline: as §1

Structure (SMILES)	Activity [%]
CCCc1cc(OC)c(OC)cc1O	-24.12
CCCc1ccc(OCC(=O)O)c(OC)c1	-25.66
C=CCc1cc(OC)c(OC)cc1O	-40.67

The compounds below were run against T1, 3-hydroxy-3-methylglutaryl-coenzyme A reductase (Schizosaccharomyces pombe 972h-, UniProt Q10283) (assay: Inhibition of Schizosaccharomyces pombe HMG-CoA reductase by spectrophotometry). Details: read-out: IC50.
T1 sequence (Q10283 whole entry): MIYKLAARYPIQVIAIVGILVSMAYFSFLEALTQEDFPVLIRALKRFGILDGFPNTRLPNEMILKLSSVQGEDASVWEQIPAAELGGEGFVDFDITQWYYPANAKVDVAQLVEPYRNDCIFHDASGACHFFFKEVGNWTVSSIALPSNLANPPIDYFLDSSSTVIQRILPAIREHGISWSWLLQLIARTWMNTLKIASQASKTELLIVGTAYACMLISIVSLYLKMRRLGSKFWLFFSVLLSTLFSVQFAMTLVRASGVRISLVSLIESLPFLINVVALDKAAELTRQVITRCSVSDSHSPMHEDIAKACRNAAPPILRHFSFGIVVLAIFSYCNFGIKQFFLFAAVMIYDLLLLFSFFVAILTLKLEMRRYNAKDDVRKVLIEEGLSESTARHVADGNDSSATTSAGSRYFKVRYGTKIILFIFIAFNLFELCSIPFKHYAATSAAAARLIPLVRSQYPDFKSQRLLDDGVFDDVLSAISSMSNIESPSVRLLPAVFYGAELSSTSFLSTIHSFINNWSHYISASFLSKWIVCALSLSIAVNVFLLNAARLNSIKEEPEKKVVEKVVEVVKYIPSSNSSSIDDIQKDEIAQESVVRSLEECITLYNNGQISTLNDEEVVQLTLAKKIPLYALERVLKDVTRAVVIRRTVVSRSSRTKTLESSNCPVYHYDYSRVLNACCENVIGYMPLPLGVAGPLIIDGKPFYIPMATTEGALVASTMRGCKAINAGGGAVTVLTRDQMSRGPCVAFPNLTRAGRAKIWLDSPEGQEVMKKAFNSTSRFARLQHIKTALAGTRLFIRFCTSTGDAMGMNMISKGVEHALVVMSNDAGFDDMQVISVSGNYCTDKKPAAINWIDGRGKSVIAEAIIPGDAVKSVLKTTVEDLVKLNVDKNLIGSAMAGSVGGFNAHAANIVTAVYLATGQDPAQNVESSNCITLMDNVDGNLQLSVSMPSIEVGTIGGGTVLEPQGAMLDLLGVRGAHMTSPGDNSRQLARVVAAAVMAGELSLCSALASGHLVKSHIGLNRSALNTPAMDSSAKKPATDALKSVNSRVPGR
Outline: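 Membrane HMGR partially purified from S. pombe 972 h (YPD, 28 °C, 48 h) via centrifugation, Triton X-100 solubilization, 65 °C heat step, ammonium sulfate and calcium phosphate gel. Enzyme activated 37 °C 30 min, pre-incubated with compound (DMSO stocks 1–5 mM) 30 min at 37 °C. Assay: 200 µg enzyme, 0.13 mM HMG-CoA, 50 mM Tris-HCl pH 7.5; started with 0.13 mM NADPH; A340 decrease over 2 min; triplicate; IC50 derived.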

IC50 [µM]	Structure (SMILES)
73.6	CCCc1cc(OC)c(OC)cc1O
78.8	C=CCc1cc(OC)c(OC)cc1O

Each compound was assayed on Mus musculus (assay: Hypolipidemic activity in ICR mouse assessed as decrease in Tyloxapol-induced triglyceride level at 100 mg/kg, ip administered 1 hr before Tyloxapol challenge and 22, 48 hrs after Tyloxapol challenge measured after 22 hrs relative to control). Details: route intraperitoneal.
Type: functional
Parameters: scale not given: the % may be the effect or the level left
Outline: as §2

Structure (SMILES)	Activity [%]
CCCc1cc(OC)c(OC)cc1O	-14.84
CCCc1ccc(OCC(=O)O)c(OC)c1	-29.89
C=CCc1cc(OC)c(OC)cc1O	-6.83

What follows are compounds tested on Mus musculus (assay: Hypolipidemic activity in ICR mouse assessed as decrease in Tyloxapol-induced HDL-cholesterol level at 100 mg/kg, ip administered 1 hr before Tyloxapol challenge and 22, 48 hrs after Tyloxapol challenge measured after 22 hrs relative to control). Details: route intraperitoneal.
Type: functional
Parameters: scale not given: the % may be the effect or the level left
Outline: as §2

Structure (SMILES)	Activity [%]
CCCc1cc(OC)c(OC)cc1O	-37.36
CCCc1ccc(OCC(=O)O)c(OC)c1	-15.32
C=CCc1cc(OC)c(OC)cc1O	-41.77

Each compound was assayed on Mus musculus (assay: Hypolipidemic activity in high cholesterol diet fed ICR mouse assessed as reduction of LDL cholesterol level at 100 mg/kg/day, po after 12 hrs of last cholesterol challenge relative to control). Details: not given.
Parameters: scale not given: the % may be the effect or the level left

Structure (SMILES)	Activity [%]
CCCc1cc(OC)c(OC)cc1O	-22.77
CCCc1ccc(OCC(=O)O)c(OC)c1	-44.51
C=CCc1cc(OC)c(OC)cc1O	-44.22

These compounds were tested on Mus musculus (assay: Hypolipidemic activity in ICR mouse assessed as decrease in Tyloxapol-induced HDL-cholesterol level at 50 mg/kg, ip administered 1 hr before Tyloxapol challenge and 22, 48 hrs after Tyloxapol challenge measured after 22 hrs relative to control). Details: route oral, in the assay text read “po administered” for “ip administered”.
Type: functional
Parameters: scale not given: the % may be the effect or the level left
Outline: as §2

Structure (SMILES)	Activity [%]
CCCc1cc(OC)c(OC)cc1O	-38.67
CCCc1ccc(OCC(=O)O)c(OC)c1	-18.23
C=CCc1cc(OC)c(OC)cc1O	-39.67

What follows are compounds tested on Mus musculus (assay: Hypolipidemic activity in ICR mouse assessed as decrease in Tyloxapol-induced LDL-cholesterol level at 50 mg/kg, ip administered 1 hr before Tyloxapol challenge and 22, 48 hrs after Tyloxapol challenge measured after 22 hrs relative to control). Details: route oral, in the assay text read “po administered” for “ip administered”.
Type: functional
Parameters: scale not given: the % may be the effect or the level left
Outline: as §2

Structure (SMILES)	Activity [%]
CCCc1cc(OC)c(OC)cc1O	-66.67
CCCc1ccc(OCC(=O)O)c(OC)c1	-32.56
C=CCc1cc(OC)c(OC)cc1O	-42.98

Each compound was assayed on Mus musculus (assay: Hypolipidemic activity in ICR mouse assessed as decrease in Tyloxapol-induced total cholesterol level at 100 mg/kg, ip administered 1 hr before Tyloxapol challenge and 22, 48 hrs after Tyloxapol challenge measured after 22 hrs relative to control). Details: route oral, in the assay text read “po administered” for “ip administered”.
Type: functional
Parameters: scale not given: the % may be the effect or the level left
Outline: as §2

Structure (SMILES)	Activity [%]
CCCc1cc(OC)c(OC)cc1O	-55.75
CCCc1ccc(OCC(=O)O)c(OC)c1	-22.59
C=CCc1cc(OC)c(OC)cc1O	-54.11

These compounds were tested on Mus musculus (assay: Hypolipidemic activity in high cholesterol diet fed ICR mouse assessed as reduction of triglyceride level at 100 mg/kg/day, po after 12 hrs of last cholesterol challenge relative to control). Details: not given.
Parameters: scale not given: the % may be the effect or the level left

Structure (SMILES)	Activity [%]
CCCc1cc(OC)c(OC)cc1O	-38.38
CCCc1ccc(OCC(=O)O)c(OC)c1	-27.55
C=CCc1cc(OC)c(OC)cc1O	-42.39

These compounds were tested on Mus musculus (assay: Hypolipidemic activity in ICR mouse assessed as decrease in Tyloxapol-induced total cholesterol level at 50 mg/kg, ip administered 1 hr before Tyloxapol challenge and 22, 48 hrs after Tyloxapol challenge measured after 22 hrs relative to control). Details: route oral, in the assay text read “po administered” for “ip administered”.
Type: functional
Parameters: scale not given: the % may be the effect or the level left
Outline: as §2

Structure (SMILES)	Activity [%]
CCCc1cc(OC)c(OC)cc1O	-76.85
CCCc1ccc(OCC(=O)O)c(OC)c1	-21.28
C=CCc1cc(OC)c(OC)cc1O	-49.79

The compounds below were run on Mus musculus (assay: Hypolipidemic activity in ICR mouse assessed as decrease in Tyloxapol-induced LDL-cholesterol level at 100 mg/kg, ip administered 1 hr before Tyloxapol challenge and 22, 48 hrs after Tyloxapol challenge measured after 22 hrs relative to control). Details: route oral, in the assay text read “po administered” for “ip administered”.
Type: functional
Parameters: scale not given: the % may be the effect or the level left
Outline: as §2

Structure (SMILES)	Activity [%]
CCCc1cc(OC)c(OC)cc1O	-35.05
CCCc1ccc(OCC(=O)O)c(OC)c1	-39.12
C=CCc1cc(OC)c(OC)cc1O	-52.07
